In ChEMBL document CHEMBL4387734, “Design and synthesis of a novel series of cyanoindole derivatives as potent γ-secretase modulators” (Bioorg Med Chem Lett, 2019):
≈ marks a conversion by molar mass, not a printed value.

Experiments:
Cytochrome P450 2D6 = Cytochrome P450 2D6 (Homo sapiens, UniProt P10635); assay: Inhibition of CYP2D6 (unknown origin); format: ADME
[1] = Free drug concentration in mouse brain; format: ADME, tissue-based; conditions: in vivo
In short: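 Free brain concentration calculated as fu,b × total brain level (μM), mouse 30 mg/kg p.o., 4 h.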

Mus musculus [2] = assay: In vivo inhibition of gamma secretase in mouse increase in Abeta38 levels in brain at 30 mg/kg, po measured after 4 hrs relative to control; design: scale not given: the % may be the effect or the level left
Cytochrome P450 2C9 = Cytochrome P450 2C9 (Homo sapiens, UniProt P11712); assay: Inhibition of CYP2C9 (unknown origin); format: ADME
[3] = Tmax in dog at 10 mg/kg, po; format: ADME, organism-based, Canis lupus familiaris; conditions: in vivo
In short: (§1)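 Dogs given single oral 10 mg/kg dose; plasma concentration followed to obtain Cmax and time of Cmax.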

[4] = Ratio of drug concentration in brain to plasma of mouse at 30 mg/kg, po measured after 4 hrs by LC/MS/MS method; format: ADME, organism-based; conditions: read-out: BPR
In short: (§2)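 Mice dosed orally at 30 mg/kg; plasma and brain sampled 4 h post-dose; compound quantified by qualified research LC–MS/MS; brain/plasma ratio at 4 h.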

[5] = Lipophilicity, log P of the compound; format: physicochemical; conditions: octanol/water
hERG (KCNH2) = hERG (KCNH2) (Homo sapiens, UniProt Q12809); assay: Inhibition of human ERG assessed as inhibition of IKr current at 3 uM by patch express assay
In short: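 Human ERG: percent inhibition of IKr current at 3 μM.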

Mus musculus [6] = assay: In vivo inhibition of gamma secretase in mouse assessed as assessed as reduction in Abeta42 levels in brain at 30 mg/kg, po measured after 4 hrs relative to control; format: functional
[7] = Inhibition of gamma secretase in mouse Neuro2 cells expressing endogenous levels of amyloid precursor protein assessed as reduction in Abeta42 levels incubated for 18 hrs by sandwich ELISA; format: cell-based
In short: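 IC50 as concentration reducing Aβ42 by 50%; mean of at least 2 determinations; mouse assay.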

[8] = Metabolic stability in mouse liver microsomes assessed as compound metabolism at 1 uM incubated for 15 mins; format: ADME, Microsome; conditions: read-out: Drug metabolism
In short: (§3)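 Compound at 1 μM incubated 15 min with human, mouse or dog liver microsomes; percent metabolized reported.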

Gamma-secretase = assay: Inhibition of gamma secretase in human SKNBE2 cells expressing human APP695 assessed as reduction in Abeta42 levels incubated for 18 hrs by sandwich ELISA
Cytochrome P450 2C8 = biological target: T1, Cytochrome P450 2C8 (Homo sapiens, UniProt P10632); assay: Inhibition of CYP2C8 (unknown origin); format: ADME
T1 sequence (P10632 whole entry): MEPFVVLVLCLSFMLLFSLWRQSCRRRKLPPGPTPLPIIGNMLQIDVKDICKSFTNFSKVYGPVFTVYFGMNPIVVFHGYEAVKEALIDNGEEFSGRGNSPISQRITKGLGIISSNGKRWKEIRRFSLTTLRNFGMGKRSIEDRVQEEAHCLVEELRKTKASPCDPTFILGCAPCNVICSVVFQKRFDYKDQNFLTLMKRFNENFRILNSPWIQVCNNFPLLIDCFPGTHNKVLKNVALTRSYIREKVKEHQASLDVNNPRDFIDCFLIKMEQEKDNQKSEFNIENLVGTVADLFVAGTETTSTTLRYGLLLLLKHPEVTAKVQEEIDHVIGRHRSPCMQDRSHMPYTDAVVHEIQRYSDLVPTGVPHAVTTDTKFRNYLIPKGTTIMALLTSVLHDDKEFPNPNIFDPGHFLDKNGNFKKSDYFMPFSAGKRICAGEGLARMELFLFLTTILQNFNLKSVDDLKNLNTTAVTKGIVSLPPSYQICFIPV

Cytochrome P450 1A2 = biological target: T2, Cytochrome P450 1A2 (Homo sapiens, UniProt P05177); assay: Inhibition of CYP1A2 (unknown origin); format: ADME
T2 sequence (P05177 whole entry): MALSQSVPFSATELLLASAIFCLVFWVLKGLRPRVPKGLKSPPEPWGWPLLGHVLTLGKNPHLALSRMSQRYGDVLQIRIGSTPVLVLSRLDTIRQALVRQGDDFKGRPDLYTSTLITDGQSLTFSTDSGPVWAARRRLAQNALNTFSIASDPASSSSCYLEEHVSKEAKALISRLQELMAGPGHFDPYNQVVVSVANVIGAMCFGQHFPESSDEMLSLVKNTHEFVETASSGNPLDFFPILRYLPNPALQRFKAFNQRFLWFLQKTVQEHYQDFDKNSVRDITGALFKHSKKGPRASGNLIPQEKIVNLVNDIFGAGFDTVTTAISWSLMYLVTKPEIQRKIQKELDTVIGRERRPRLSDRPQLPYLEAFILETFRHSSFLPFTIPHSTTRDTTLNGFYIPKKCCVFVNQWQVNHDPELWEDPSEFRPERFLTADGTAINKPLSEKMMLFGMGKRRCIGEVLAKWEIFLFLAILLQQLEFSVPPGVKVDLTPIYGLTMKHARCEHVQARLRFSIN

Canis familiaris [9] = assay: In vivo inhibition of gamma secretase in dog assessed as assessed as increase in Abeta38 levels in CSF at 10 mg/kg, po measured after 8 hrs relative to control; format: functional, Canis lupus familiaris; design: scale not given: the % may be the effect or the level left
Canis familiaris [10] = assay: In vivo inhibition of gamma secretase in dog assessed as assessed as reduction in Abeta42 levels in cerebrospinal fluid at 10 mg/kg, po measured after 8 hrs relative to control; conditions: Canis lupus familiaris
[11] = Toxicity in dog assessed as effect on AST level at 10 mg/kg, po; format: organism-based, Canis lupus familiaris; conditions: in vivo
In short: (§4)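 Single oral 10 mg/kg dose in dog; behaviour and appearance observed; plasma liver enzymes ALT and AST monitored.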

[12] = Toxicity in dog assessed as effect on behavior at 10 mg/kg, po; format: organism-based, Canis lupus familiaris; conditions: in vivo; in short: as §4
[13] = Drug concentration in mouse plasma at 30 mg/kg, po measured after 4 hrs by LC/MS/MS method; format: ADME, organism-based; in short: as §2
[14] = Metabolic stability in human liver microsomes assessed as compound metabolism at 1 uM incubated for 15 mins; format: ADME, Microsome; conditions: read-out: Drug metabolism; in short: as §3
Cytochrome P450 2C19 = Cytochrome P450 2C19 (Homo sapiens, UniProt P33261); assay: Inhibition of CYP2C19 (unknown origin); format: ADME
[15] = Toxicity in dog assessed as effect on ALT level at 10 mg/kg, po; format: organism-based, Canis lupus familiaris; conditions: in vivo; in short: as §4
Cytochrome P450 3A4 [16] = biological target: T3, Cytochrome P450 3A4 (Homo sapiens, UniProt P08684); assay: Inhibition of CYP3A4 (unknown origin) using midazolam; format: ADME
[17] = Cmax in dog at 10 mg/kg, po after 1.6 hrs; format: ADME, organism-based, Canis lupus familiaris; design: dose 10 mg/kg, route oral; conditions: in vivo; in short: as §1
[18] = Metabolic stability in dog liver microsomes assessed as compound metabolism at 1 uM incubated for 15 mins; format: ADME, Canis lupus familiaris, Microsome; conditions: read-out: Drug metabolism; in short: as §3
[19] = biological target: Voltage-gated inwardly rectifying potassium channel KCNH2 (Homo sapiens, UniProt Q12809); assay: Inhibition of human ERG by receptor binding assay
In short: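 Receptor binding on human hERG channel; IC50 reported.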

[20] = Kinetic solubility of the compound in pH 7.4 buffer; format: physicochemical; conditions: read-out: Kinetic_solubility
[21] = Fraction of unbound in rat brain
[22] = Drug concentration in mouse brain at 30 mg/kg, po measured after 4 hrs by LC/MS/MS method; format: ADME, organism-based; conditions: read-out: Drug uptake; in short: as §2
[23] = Toxicity in dog assessed as effect on appearance at 10 mg/kg, po; format: organism-based, Canis lupus familiaris; conditions: in vivo; in short: as §4
Cytochrome P450 3A4 [24] = biological target: T3, Cytochrome P450 3A4; assay: Activation of CYP3A4 (unknown origin) using midazolam; format: ADME

hERG (KCNH2), sequence (Q12809 whole entry): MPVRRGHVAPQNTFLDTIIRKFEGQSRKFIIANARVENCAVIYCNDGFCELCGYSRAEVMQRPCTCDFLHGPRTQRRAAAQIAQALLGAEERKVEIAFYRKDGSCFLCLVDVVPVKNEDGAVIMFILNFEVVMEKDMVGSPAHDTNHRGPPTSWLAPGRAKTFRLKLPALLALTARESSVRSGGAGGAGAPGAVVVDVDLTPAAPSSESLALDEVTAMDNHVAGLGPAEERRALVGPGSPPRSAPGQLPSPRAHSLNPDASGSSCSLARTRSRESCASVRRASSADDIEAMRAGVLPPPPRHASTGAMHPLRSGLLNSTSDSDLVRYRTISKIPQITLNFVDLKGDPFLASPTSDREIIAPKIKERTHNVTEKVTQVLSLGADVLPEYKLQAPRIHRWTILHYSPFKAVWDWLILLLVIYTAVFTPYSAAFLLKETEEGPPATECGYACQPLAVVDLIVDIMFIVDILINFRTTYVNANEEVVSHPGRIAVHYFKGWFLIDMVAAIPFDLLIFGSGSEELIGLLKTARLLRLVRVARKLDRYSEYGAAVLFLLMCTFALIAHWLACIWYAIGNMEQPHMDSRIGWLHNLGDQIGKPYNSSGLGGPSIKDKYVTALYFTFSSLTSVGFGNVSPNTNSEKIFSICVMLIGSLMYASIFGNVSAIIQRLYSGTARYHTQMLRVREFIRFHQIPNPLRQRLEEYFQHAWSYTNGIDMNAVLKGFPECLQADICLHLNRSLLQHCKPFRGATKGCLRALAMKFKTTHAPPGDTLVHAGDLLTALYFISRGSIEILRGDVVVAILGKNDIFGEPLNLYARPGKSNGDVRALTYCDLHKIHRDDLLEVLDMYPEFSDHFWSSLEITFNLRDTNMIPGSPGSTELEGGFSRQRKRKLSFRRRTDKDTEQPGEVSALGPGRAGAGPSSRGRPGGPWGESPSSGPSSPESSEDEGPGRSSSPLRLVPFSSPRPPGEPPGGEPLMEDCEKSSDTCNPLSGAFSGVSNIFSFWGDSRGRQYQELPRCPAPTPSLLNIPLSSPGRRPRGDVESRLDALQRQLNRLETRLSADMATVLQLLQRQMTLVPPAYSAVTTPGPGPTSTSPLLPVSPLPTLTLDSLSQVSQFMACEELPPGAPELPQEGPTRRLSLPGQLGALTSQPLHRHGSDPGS
Voltage-gated inwardly rectifying potassium channel KCNH2, sequence (Q12809 whole entry): as above
Cytochrome P450 2C19, sequence (P33261 whole entry): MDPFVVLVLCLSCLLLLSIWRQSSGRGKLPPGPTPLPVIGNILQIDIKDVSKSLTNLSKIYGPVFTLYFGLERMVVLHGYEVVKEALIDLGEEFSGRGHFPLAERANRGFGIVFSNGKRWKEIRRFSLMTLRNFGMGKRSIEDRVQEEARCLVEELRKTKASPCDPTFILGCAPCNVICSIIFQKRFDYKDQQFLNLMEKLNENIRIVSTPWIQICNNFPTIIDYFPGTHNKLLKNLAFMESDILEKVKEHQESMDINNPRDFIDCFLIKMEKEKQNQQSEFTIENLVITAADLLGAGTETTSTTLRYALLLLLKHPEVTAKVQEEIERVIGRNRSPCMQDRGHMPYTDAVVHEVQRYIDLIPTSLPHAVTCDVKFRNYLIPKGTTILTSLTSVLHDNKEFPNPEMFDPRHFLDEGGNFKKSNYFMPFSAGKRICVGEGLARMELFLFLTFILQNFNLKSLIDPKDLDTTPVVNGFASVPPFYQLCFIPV
T3 sequence (P08684 whole entry): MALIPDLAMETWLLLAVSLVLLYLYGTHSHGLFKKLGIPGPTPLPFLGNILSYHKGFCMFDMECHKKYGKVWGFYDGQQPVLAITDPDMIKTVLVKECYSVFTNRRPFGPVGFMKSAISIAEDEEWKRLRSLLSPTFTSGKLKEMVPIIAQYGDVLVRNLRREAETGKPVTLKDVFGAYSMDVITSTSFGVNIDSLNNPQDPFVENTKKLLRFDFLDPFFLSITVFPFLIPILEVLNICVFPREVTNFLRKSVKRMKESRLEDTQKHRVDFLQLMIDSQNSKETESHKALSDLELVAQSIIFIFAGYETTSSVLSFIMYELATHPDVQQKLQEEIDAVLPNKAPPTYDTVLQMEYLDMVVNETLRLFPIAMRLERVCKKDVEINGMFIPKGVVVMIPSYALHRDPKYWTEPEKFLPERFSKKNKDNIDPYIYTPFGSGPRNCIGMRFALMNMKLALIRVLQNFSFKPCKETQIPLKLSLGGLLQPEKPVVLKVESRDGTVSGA
Cytochrome P450 2C9, sequence (P11712 whole entry): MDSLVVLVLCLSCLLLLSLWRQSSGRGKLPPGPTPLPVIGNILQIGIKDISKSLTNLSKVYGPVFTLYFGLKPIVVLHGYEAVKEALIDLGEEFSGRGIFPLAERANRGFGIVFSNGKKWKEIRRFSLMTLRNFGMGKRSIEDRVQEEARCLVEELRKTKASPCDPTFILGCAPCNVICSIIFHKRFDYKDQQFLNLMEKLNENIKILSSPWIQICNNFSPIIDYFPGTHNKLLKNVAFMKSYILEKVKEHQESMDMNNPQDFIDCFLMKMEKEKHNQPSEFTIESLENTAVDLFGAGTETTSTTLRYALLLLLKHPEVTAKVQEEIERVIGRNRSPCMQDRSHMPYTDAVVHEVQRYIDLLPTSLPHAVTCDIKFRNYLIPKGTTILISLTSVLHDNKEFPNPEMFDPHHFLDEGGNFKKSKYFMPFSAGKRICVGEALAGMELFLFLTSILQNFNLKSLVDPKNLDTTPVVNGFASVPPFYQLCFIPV
Cytochrome P450 2D6, sequence (P10635 whole entry): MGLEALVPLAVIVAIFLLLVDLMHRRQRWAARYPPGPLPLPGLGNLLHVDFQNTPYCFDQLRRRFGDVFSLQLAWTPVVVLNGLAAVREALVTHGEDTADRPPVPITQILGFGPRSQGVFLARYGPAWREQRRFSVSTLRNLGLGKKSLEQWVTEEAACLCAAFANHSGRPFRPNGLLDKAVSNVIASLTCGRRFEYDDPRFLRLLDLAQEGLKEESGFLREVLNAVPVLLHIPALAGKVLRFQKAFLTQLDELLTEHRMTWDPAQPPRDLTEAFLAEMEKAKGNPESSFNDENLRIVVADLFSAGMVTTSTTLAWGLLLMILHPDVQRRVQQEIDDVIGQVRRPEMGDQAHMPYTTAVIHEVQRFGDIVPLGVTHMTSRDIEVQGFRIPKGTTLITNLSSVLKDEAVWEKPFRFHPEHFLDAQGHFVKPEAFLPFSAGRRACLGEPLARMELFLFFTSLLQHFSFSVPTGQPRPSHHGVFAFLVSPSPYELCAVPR

Row | Compound | IC50 (Cytochrome P450 2D6) [µM] | Drug uptake(free) [1] [µM] | Activity (Mus musculus [2]) [%] | IC50 (Cytochrome P450 2C9) [µM] | Kp at 4 h [4] | logP [5] | inhibition at 3 µM (hERG (KCNH2)) [%] | inhibition in vivo at 30 mg/kg (Mus musculus [6]) [%] | IC50 [7] [µM] | metabolised at 0.25 h, 1 µM [8] [%] | IC50 (Gamma-secretase) [µM] | concentration at 4 h [13] [µM] | metabolised at 0.25 h, 1 µM [14] [%] | IC50 (Cytochrome P450 2C19) [µM] | metabolised at 0.25 h, 1 µM [18] [%] | IC50 [19] [µM] | solubility kinetic [20] [µM] | Fu [21] [%] | concentration at 4 h [22] [µM] | further results
1 | COc1c(C#N)ccc2[nH]c(-c3cn4c(n3)[C@H](c3cccc(F)c3C)OCC4)cc12 | 9.8 | 0.026 | 40 | 5.9 | 1.46 | 4.19 | 31 | 66 | 0.017 | 27 | 0.014 | 8.2 to 12.1 | 18 | 8.3 | 29 | 5.29 | 6 (≈ 2.41 µg/mL) | 0.22 | 8.25 to 12 | Tmax [3]: 1.6 h; IC50 (Cytochrome P450 2C8): 1.3 µM; IC50 (Cytochrome P450 1A2): > 10 µM; Activity (Canis familiaris [9]): 40%; inhibition in vivo at 10 mg/kg (Canis familiaris [10]): 37%; Activity [11]: Non-Toxic; Activity [12]: Non-Toxic; Activity [15]: Non-Toxic; IC50 (Cytochrome P450 3A4 [16]): > 10 µM; Cmax [17]: 2.4 µM; Activity [23]: Non-Toxic
2 | COc1nc(-c2nc(Nc3cc(F)cc(C(F)(F)F)c3)n(C)n2)ccc1-n1cnc(C)c1 | 16 | 0.069 | 53 | 12.3 | 0.8 | 4.24 | 52 | 55 | 0.049 | 0 | 0.019 | 17.8 | 4 | 22.1 | 10 | > 10 | 39 (≈ 17.4 µg/mL) | 0.5 | 14 | Activity (Cytochrome P450 3A4 [24]): Active
